Measurements from ChEMBL document CHEMBL5724801, “EUbOPEN Chemogenomics Library - Multiplex” (2024).
Several values for one entry are separate records, joined by “and”; a condition that tells them apart may be missing. Equal entries are not always repeated.

Test system: HEK-293T
Assay: Multiplex assay against HEK293T
Type: toxicity, cell-based
Details: human
Summary of the method: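 Per cents of healthy-nucleus cells form the tubulin, mitochondrial-mass and membrane-permeability phenotype values. Live cells were stained at seeding with Hoechst33342, BioTracker Green Microtubule Cytoskeleton Dye, MitoTracker Red and Annexin V Alexa Fluor 680. After compound addition they were imaged on a CQ1 microscope at 37°C and 5% CO2, and CellPathfinder machine-learning gating split them into Hoechst high-intensity objects or normal cells, normal cells into healthy, pyknosed or fragmented nuclei, and pyknosed cells into mitotic or apoptotic.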

[1] = 12 h, 1 µM, compound concentration 1 uM
[2] = 12 h, 10 µM, compound concentration 10 uM
[3] = 24 h, 1 µM, compound concentration 1 uM
[4] = 24 h, 10 µM, compound concentration 10 uM
[5] = 48 h, 1 µM, compound concentration 1 uM
[6] = 48 h, 10 µM, compound concentration 10 uM

C[C@H](NC(=O)c1c(C(F)F)nn(C)c1Oc1cccc(C(F)(F)F)c1)c1ccc(C(=O)O)cc1 [PALUPIPRANT]
Population Apoptotic (%) [1]: 40% and 27% | Population Fragmented Nuclei (%) [1]: 6% | Population Healthy Nuclei (%) [1]: 80% and 83% | Population Hoechst High Intensity Objects (%) [1]: 7% and 5% | Population Membrane Permeable-Phenotype (%) [1]: 0% | Population Mitochondria Different-Phenotype (%) [1]: 44% and 60% | Population Mitotic Cells (%) [1]: 59% and 72% | Population Normal (%) [1]: 92% and 94% | Population Pyknosed Nuclei (%) [1]: 13% and 10% | Population Tubulin-Different-Phenotype (%) [1]: 28% | Total Cell Count [1]: 407 and 475 | Population Apoptotic (%) [2]: 38% and 60% | Population Fragmented Nuclei (%) [2]: 7% and 5% | Population Healthy Nuclei (%) [2]: 76% and 77% | Population Hoechst High Intensity Objects (%) [2]: 7% and 10% | Population Membrane Permeable-Phenotype (%) [2]: 0% | Population Mitochondria Different-Phenotype (%) [2]: 55% and 68% | Population Mitotic Cells (%) [2]: 61% and 40% | Population Normal (%) [2]: 92% and 89% | Population Pyknosed Nuclei (%) [2]: 16% and 17% | Population Tubulin-Different-Phenotype (%) [2]: 40% and 27% | Total Cell Count [2]: 371 and 293 | Population Apoptotic (%) [3]: 36% and 46% | Population Fragmented Nuclei (%) [3]: 9% and 7% | Population Healthy Nuclei (%) [3]: 80% and 83% | Population Hoechst High Intensity Objects (%) [3]: 5% and 4% | Population Membrane Permeable-Phenotype (%) [3]: 1% and 0% | Population Mitochondria Different-Phenotype (%) [3]: 27% and 35% | Population Mitotic Cells (%) [3]: 63% and 53% | Population Normal (%) [3]: 94% and 95% | Population Pyknosed Nuclei (%) [3]: 10% and 9% | Population Tubulin-Different-Phenotype (%) [3]: 18% and 19% | Total Cell Count [3]: 527 and 604 | Population Apoptotic (%) [4]: 26% and 55% | Population Fragmented Nuclei (%) [4]: 9% and 7% | Population Healthy Nuclei (%) [4]: 74% and 79% | Population Hoechst High Intensity Objects (%) [4]: 3% and 7% | Population Membrane Permeable-Phenotype (%) [4]: 0% | Population Mitochondria Different-Phenotype (%) [4]: 46% and 52% | Population Mitotic Cells (%) [4]: 73% and 44% | Population Normal (%) [4]: 96% and 92% | Population Pyknosed Nuclei (%) [4]: 16% and 13% | Population Tubulin-Different-Phenotype (%) [4]: 29% and 19% | Total Cell Count [4]: 465 and 353 | Population Apoptotic (%) [5]: 25% and 21% | Population Fragmented Nuclei (%) [5]: 13% and 14% | Population Healthy Nuclei (%) [5]: 79% and 78% | Population Hoechst High Intensity Objects (%) [5]: 2% and 4% | Population Membrane Permeable-Phenotype (%) [5]: 1% and 0% | Population Mitochondria Different-Phenotype (%) [5]: 17% and 18% | Population Mitotic Cells (%) [5]: 75% and 78% | Population Normal (%) [5]: 97% and 95% | Population Pyknosed Nuclei (%) [5]: 7% and 6% | Population Tubulin-Different-Phenotype (%) [5]: 13% and 9% | Total Cell Count [5]: 916 and 867 | Population Apoptotic (%) [6]: 29% and 28% | Population Fragmented Nuclei (%) [6]: 18% and 15% | Population Healthy Nuclei (%) [6]: 75% and 77% | Population Hoechst High Intensity Objects (%) [6]: 1% and 3% | Population Membrane Permeable-Phenotype (%) [6]: 1% and 0% | Population Mitochondria Different-Phenotype (%) [6]: 24% and 28% | Population Mitotic Cells (%) [6]: 70% and 71% | Population Normal (%) [6]: 98% and 96% | Population Pyknosed Nuclei (%) [6]: 6% | Population Tubulin-Different-Phenotype (%) [6]: 16% and 17% | Total Cell Count [6]: 821 and 554

CCOC(=O)c1c(/C(C#N)=C\N)c2ccc(Cl)c(Cl)c2n1C
Population Apoptotic (%) [1]: 10.92% and 11.11% | Population Fragmented Nuclei (%) [1]: 1.47% and 6.57% | Population Healthy Nuclei (%) [1]: 63.42% and 21.17% | Population Hoechst High Intensity Objects (%) [1]: 0.59% and 0% | Population Membrane Permeable-Phenotype (%) [1]: 0.47% and 0% | Population Mitochondria Different-Phenotype (%) [1]: 35.81% and 27.59% | Population Mitotic Cells (%) [1]: 89.08% and 88.89% | Population Normal (%) [1]: 99.41% and 100% | Population Pyknosed Nuclei (%) [1]: 35.1% and 72.26% | Total Cell Count [1]: 341 and 137 | Population Apoptotic (%) [2]: 10.34% and 8.77% | Population Fragmented Nuclei (%) [2]: 2.88% and 1.83% | Population Healthy Nuclei (%) [2]: 59.94% and 28.66% | Population Hoechst High Intensity Objects (%) [2]: 0.64% and 0% | Population Membrane Permeable-Phenotype (%) [2]: 0.53% and 0% | Population Mitochondria Different-Phenotype (%) [2]: 26.74% and 19.15% | Population Mitotic Cells (%) [2]: 89.66% and 91.23% | Population Normal (%) [2]: 99.36% and 100% | Population Pyknosed Nuclei (%) [2]: 37.18% and 69.51% | Total Cell Count [2]: 314 and 164 | Population Apoptotic (%) [3]: 15.32% and 13.98% | Population Fragmented Nuclei (%) [3]: 1.11% and 3.87% | Population Healthy Nuclei (%) [3]: 78.41% and 36.13% | Population Hoechst High Intensity Objects (%) [3]: 0.18% and 0% | Population Membrane Permeable-Phenotype (%) [3]: 1.18% and 0% | Population Mitochondria Different-Phenotype (%) [3]: 15.29% and 16.07% | Population Mitotic Cells (%) [3]: 84.68% and 86.02% | Population Normal (%) [3]: 99.82% and 100% | Population Pyknosed Nuclei (%) [3]: 20.48% and 60% | Population Tubulin-Different-Phenotype (%) [3]: 5.88% and 5.36% | Population Apoptotic (%) [4]: 10.47% and 16.46% | Population Fragmented Nuclei (%) [4]: 1.69% and 1.2% | Population Healthy Nuclei (%) [4]: 80.17% and 51.2% | Population Hoechst High Intensity Objects (%) [4]: 0% | Population Membrane Permeable-Phenotype (%) [4]: 1.05% and 1.18% | Population Mitochondria Different-Phenotype (%) [4]: 14.21% and 7.06% | Population Mitotic Cells (%) [4]: 89.53% and 83.54% | Population Normal (%) [4]: 100% | Population Pyknosed Nuclei (%) [4]: 18.14% and 47.59% | Population Tubulin-Different-Phenotype (%) [4]: 7.11% and 4.71% | Total Cell Count [4]: 474 and 166 | Population Apoptotic (%) [5]: 7.43% and 15.94% | Population Fragmented Nuclei (%) [5]: 4.65% and 2.55% | Population Healthy Nuclei (%) [5]: 86.28% and 72.26% | Population Hoechst High Intensity Objects (%) [5]: 0% | Population Membrane Permeable-Phenotype (%) [5]: 4.76% and 3.03% | Population Mitochondria Different-Phenotype (%) [5]: 8.8% and 13.13% | Population Mitotic Cells (%) [5]: 92.57% and 84.06% | Population Normal (%) [5]: 100% | Population Pyknosed Nuclei (%) [5]: 9.06% and 25.18% | Population Apoptotic (%) [6]: 9.24% and 19.3% | Population Fragmented Nuclei (%) [6]: 4.82% and 1.55% | Population Healthy Nuclei (%) [6]: 85.93% and 80.75% | Population Hoechst High Intensity Objects (%) [6]: 0% and 0.92% | Population Membrane Permeable-Phenotype (%) [6]: 5.88% and 2.31% | Population Mitochondria Different-Phenotype (%) [6]: 11.04% and 11.15% | Population Mitotic Cells (%) [6]: 90.76% and 80.7% | Population Normal (%) [6]: 100% and 99.08% | Population Pyknosed Nuclei (%) [6]: 9.25% and 17.7%
